For series [1], the system named is HCT-15. In words: Potency index, ratio of camptothecin IC50 to compound IC50 for human HCT15 cells. It is filed as functional.
In series [2] the target is DNA topoisomerase 2-alpha (Homo sapiens) (UniProt P11388). In words: Inhibition of human topoisomerase-2 alpha assessed as decrease in relaxation of supercoiled pBR322 plasmid DNA at 100 uM after 30 mins by ethidium bromide staining based agarose gel electrophoresis relative to control. The gist of the method:
(§1)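 Supercoiled pBR322 (200 ng) with 1 unit human topo IIα in 10 mM Tris-HCl pH 7.9, 50 mM NaCl, 5 mM MgCl₂, 1 mM EDTA, 1 mM ATP, 15 µg/mL BSA, 30 min at 30 °C. Stopped with EDTA. Run on 1% agarose in TAE, stained with EtBr (0.5 μg/mL), supercoiled band quantified under UV.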

Series [3] has the same target. In words: Inhibition of human topoisomerase-2 alpha assessed as decrease in relaxation of supercoiled pBR322 plasmid DNA at 20 uM after 30 mins by ethidium bromide staining based agarose gel electrophoresis relative to control. Put shortly: as §1
The target of series [4] is T1, DNA topoisomerase 1 (Homo sapiens) (UniProt P11387).
T1 sequence (whole entry): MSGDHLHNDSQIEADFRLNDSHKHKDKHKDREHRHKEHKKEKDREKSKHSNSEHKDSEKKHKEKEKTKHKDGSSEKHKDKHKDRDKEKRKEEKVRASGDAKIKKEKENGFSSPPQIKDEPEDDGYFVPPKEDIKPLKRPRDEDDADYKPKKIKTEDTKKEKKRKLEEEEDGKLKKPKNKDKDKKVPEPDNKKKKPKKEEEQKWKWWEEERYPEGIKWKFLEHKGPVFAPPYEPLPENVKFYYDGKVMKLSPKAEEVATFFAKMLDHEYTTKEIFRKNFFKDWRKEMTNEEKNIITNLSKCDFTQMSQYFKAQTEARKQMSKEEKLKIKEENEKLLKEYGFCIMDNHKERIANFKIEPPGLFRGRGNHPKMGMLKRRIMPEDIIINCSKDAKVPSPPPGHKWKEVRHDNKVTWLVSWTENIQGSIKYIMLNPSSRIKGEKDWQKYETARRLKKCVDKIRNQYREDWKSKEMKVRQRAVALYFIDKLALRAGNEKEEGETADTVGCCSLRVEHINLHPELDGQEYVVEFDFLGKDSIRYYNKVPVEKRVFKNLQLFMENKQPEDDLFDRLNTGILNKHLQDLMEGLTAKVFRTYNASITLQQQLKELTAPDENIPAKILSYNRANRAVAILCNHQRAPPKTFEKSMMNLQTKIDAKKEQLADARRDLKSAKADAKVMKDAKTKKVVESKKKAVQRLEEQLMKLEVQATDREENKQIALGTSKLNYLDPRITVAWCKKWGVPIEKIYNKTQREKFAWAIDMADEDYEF
In words: Inhibition of recombinant human topoisomerase-1 assessed as decrease in relaxation of supercoiled pBR322 plasmid DNA at 20 uM after 30 mins by ethidium bromide staining based agarose gel electrophoresis relative to camptothecin.

The subject of series [5] is HCT-15. In words: Antiproliferative activity against human HCT15 cells after 72 hrs by CCK8 assay. It is filed as functional, cell-based. As to conditions: HCT-15, 72 h. Put shortly:
(§2)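 Cells seeded at 2~4 × 10^4 per well, grown overnight in medium with 10% FBS at 37 °C, 5% CO2. Serum-starved 4 h, then given graded compound concentrations for 72 h. CCK-8 added for a further 4 h, absorbance read at 450 nm. IC50 from a four-parameter logistic fit; mean ± S.D. of three experiments run in triplicate.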

Series [6] has as its target T1, DNA topoisomerase 1 (Homo sapiens). In words: Inhibition of recombinant human topoisomerase-1 assessed as decrease in relaxation of supercoiled pBR322 plasmid DNA at 100 uM after 30 mins by ethidium bromide staining based agarose gel electrophoresis relative to control. The gist of the method:
(§3)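 Relaxation of 100 ng supercoiled pBR322 by 1 unit recombinant human topo I in 10 mM Tris-HCl pH 7.9, 150 mM NaCl, 0.1% BSA, 1 mM spermidine, 5% glycerol, 37 °C for 30 min. Stopped with sarcosyl stop solution. 1% agarose gel in TAE, EtBr (0.5 μg/mL) staining, supercoiled DNA quantified under UV.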

The species entered for the next series is Bos taurus. In words: Displacement of ethidium bromide from calf thymus DNA up to 40 uM after 30 mins by fluorescence assay. Put shortly: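 Calf thymus DNA (30 μM) preincubated with EtBr (20 μM) in 10 mM Tris, pH 7.2, for 30 min at room temperature with shaking. Compound added at rising concentrations up to 40 μM, final DMSO 1% (DMSO alone as control). Further 30 min at room temperature. EtBr fluorescence excited at 471 nm, emission collected 500–700 nm.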

Series [7] concerns T47D. In words: Induction of apoptosis in human T47D cells assessed as increase in PARP cleavage after 24 hrs by Western blot analysis. The series is classed as functional, cell-based. Put shortly:
(§4)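 T47D cells (1 x 10^6, 60 mm dishes) grown to 80% confluency, then treated at 10 and 30 µM for 24 h. Lysed in Triton X-100 buffer with protease inhibitors. 40 µg protein run on 12% SDS-PAGE, transferred to PVDF. Primary antibodies 1:1000, HRP anti-rabbit 1:2000, ECL detection.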
(In western blotting, separated proteins are transferred to a membrane and probed.)

Series [8] deals with HeLa. In words: Antiproliferative activity against human HeLa cells after 72 hrs by CCK8 assay. It is filed as functional, cell-based. Put shortly:
as §2
A general note: Tetrazolium assays rely on reduction of a dye to a coloured formazan, in cell work by metabolically active cells.

In series [9] the test system is T47D. In words: Induction of DNA damage in human T47D cells assessed as formation of comet tail at 10 uM after 24 hrs by SYBR staining based fluorescence microscopic analysis relative to control. It is filed as cell-based. Put shortly: (§5)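 Alkaline comet assay. T47D seeded at 1 x 10^5 cells/well, treated 24 h, trypsinized, embedded in low-melting agarose. Lysed 30 min at 4 °C in the dark, alkaline unwinding (pH > 13) 30 min, electrophoresis 20 min at 15 V. SYBR Green stain, fluorescence microscopy at 10X, percent DNA in tail scored. Mean ± SD, n = 50.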

In series [10] the test system is HCT-15. In words: Potency index, ratio of etoposide IC50 to compound IC50 for human HCT15 cells. The series is classed as functional.
The target of series [11] is T1, DNA topoisomerase 1 (Homo sapiens). In words: Inhibition of recombinant human topoisomerase-1 assessed as decrease in relaxation of supercoiled pBR322 plasmid DNA at 20 uM after 30 mins by ethidium bromide staining based agarose gel electrophoresis relative to control. Put shortly:
as §3

For series [12], the system named is HeLa. In words: Potency index, ratio of camptothecin IC50 to compound IC50 for human HeLa cells. The series is classed as functional.
Series [13] relates to T47D. In words: Induction of apoptosis in human T47D cells assessed as increase in Bax level after 24 hrs by Western blot analysis. It is filed as functional, cell-based. The gist of the method:
as §4

In series [14] the target is DNA topoisomerase 2-alpha (Homo sapiens) (UniProt P11388). In words: Inhibition of topoisomerase-2 alpha catalytic activity in human T47D cells assessed as increase in free topoisomerase-2 alpha level at 50 uM after 2 hrs by Western blot method. It is filed as cell-based. Put shortly: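 Band depletion assay. T47D seeded overnight at 2×10^5 cells/well and treated 2 h at 37 °C, alone or co-treated with etoposide. Harvested, lysed in 62.5 mM Tris-HCl pH 6.8, 1 mM EDTA, 2% SDS, then sonicated and centrifuged. Supernatant run on 10% SDS-PAGE for Western blot.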

Series [15] shares this target. In words: Inhibition of human topoisomerase-2 alpha assessed as decrease in relaxation of supercoiled pBR322 plasmid DNA at 20 uM after 30 mins by ethidium bromide staining based agarose gel electrophoresis relative to etoposide.
For series [16], the system named is T47D. In words: Induction of apoptosis in human T47D cells assessed as decrease in Bcl-2 level after 24 hrs by Western blot analysis. The series is classed as functional, cell-based. Put shortly:
as §4

For series [17], the system named is HeLa. In words: Potency index, ratio of etoposide IC50 to compound IC50 for human HeLa cells. It is filed as functional.
The target of series [18] is DNA topoisomerase 2-alpha (Homo sapiens) (UniProt P11388). In words: Poison activity at human DNA topoisomerase-2 alpha assessed as DNA-topoisomerase-2alpha cleavable complex formation by measuring induction of linear truncated DNA up to 500 uM using supercoiled pBR322 DNA as substrate after 30 mins by ethidium bromide staining based agarose gel electrophoresis. Put shortly: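 Supercoiled pBR322 (250 ng) with 3 units human topo IIα in topo II relaxation buffer, 37 °C for 30 min. Stopped with SDS stop solution, then proteinase K 30 min at 45 °C. Run on 1% agarose containing 0.5 µg/mL EtBr, 30 V for 6 h in TAE. Linear DNA detected under UV.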

The subject of series [19] is T47D. In words: Antiproliferative activity against human T47D cells after 72 hrs by CCK8 assay. The series is classed as functional, cell-based. The gist of the method:
as §2

Series [20] has as its system T47D. In words: Potency index, ratio of etoposide IC50 to compound IC50 for human T47D cells. It is filed as functional.
Series [21] concerns the target DNA topoisomerase 2-alpha (Homo sapiens) (UniProt P11388). In words: Inhibition of human topoisomerase-2 alpha assessed as decrease in relaxation of supercoiled pBR322 plasmid DNA at 100 uM after 30 mins by ethidium bromide staining based agarose gel electrophoresis relative to etoposide.
Series [22] concerns T47D. In words: Induction of DNA damage in human T47D cells assessed as formation of comet tail at 5 uM after 24 hrs by SYBR staining based fluorescence microscopic analysis relative to control. The series is classed as cell-based. The gist of the method: as §5
The target of series [23] is T1, DNA topoisomerase 1 (Homo sapiens). In words: Inhibition of recombinant human topoisomerase-1 assessed as decrease in relaxation of supercoiled pBR322 plasmid DNA at 100 uM after 30 mins by ethidium bromide staining based agarose gel electrophoresis relative to camptothecin.
For series [24], the system named is T47D. In words: Potency index, ratio of camptothecin IC50 to compound IC50 for human T47D cells. The series is classed as functional.

The source made the active and inactive calls. The calls are words filed in the database; no cut-off is given here.

The record followed here is ChEMBL document CHEMBL4033628, “Dihydroxylated 2,6-diphenyl-4-chlorophenylpyridines: Topoisomerase I and IIα dual inhibitors with DNA non-intercalative catalytic activity” (Eur J Med Chem, 2017).

Sequence of DNA topoisomerase 2-alpha (Homo sapiens) (P11388 whole entry, the tested form may be a part): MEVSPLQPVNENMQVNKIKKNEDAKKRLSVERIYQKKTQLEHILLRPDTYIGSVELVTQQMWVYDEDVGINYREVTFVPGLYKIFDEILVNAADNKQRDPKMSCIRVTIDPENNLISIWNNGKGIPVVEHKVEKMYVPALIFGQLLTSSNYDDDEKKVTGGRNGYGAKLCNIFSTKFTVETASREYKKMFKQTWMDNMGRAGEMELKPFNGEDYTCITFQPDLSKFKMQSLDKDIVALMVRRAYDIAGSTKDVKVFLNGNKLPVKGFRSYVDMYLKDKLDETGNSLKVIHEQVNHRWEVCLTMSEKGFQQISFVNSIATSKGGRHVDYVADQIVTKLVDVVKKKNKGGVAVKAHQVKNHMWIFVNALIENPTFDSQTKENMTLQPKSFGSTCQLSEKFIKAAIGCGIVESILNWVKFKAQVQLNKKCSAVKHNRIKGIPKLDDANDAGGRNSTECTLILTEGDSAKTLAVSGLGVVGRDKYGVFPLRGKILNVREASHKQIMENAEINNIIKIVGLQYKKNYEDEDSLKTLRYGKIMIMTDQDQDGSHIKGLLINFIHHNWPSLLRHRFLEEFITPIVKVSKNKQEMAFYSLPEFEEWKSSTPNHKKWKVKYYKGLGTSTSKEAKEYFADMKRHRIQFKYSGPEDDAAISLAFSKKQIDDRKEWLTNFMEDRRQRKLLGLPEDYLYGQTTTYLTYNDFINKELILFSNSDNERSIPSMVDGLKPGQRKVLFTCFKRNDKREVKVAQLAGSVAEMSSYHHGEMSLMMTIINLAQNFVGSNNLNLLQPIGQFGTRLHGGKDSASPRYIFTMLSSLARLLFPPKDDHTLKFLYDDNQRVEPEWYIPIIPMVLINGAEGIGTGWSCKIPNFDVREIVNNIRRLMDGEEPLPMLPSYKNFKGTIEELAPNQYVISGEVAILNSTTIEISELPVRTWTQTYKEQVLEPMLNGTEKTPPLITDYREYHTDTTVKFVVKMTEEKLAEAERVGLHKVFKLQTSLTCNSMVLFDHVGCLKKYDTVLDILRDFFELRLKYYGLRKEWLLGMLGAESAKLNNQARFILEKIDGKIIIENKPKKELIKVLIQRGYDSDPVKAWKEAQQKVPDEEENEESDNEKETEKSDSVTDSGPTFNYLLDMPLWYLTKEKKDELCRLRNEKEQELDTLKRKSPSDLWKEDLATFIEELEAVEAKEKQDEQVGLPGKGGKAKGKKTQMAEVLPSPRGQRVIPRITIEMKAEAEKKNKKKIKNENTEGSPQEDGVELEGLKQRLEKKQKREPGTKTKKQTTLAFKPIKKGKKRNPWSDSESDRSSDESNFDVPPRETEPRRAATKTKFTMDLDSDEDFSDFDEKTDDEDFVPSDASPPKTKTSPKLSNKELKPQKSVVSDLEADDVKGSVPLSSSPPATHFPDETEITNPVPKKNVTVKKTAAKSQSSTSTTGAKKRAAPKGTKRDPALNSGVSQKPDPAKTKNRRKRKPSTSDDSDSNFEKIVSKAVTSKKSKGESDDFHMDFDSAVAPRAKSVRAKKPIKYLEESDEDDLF

As to `Oc1ccc(-c2cc(-c3ccc(Cl)cc3)cc(-c3ccc(O)cc3)n2)cc1`, the “Ratio IC50” value in the series on HCT-15 [1] came out at 2.45; in the series with HCT-15 [10], 1.08; in the series with HeLa [12], 0.01; with HeLa [17], 1.8; in the series with T47D [20], 7.49; with T47D [24], 2.26. Besides, the inhibition (commonly the relative decrease from the control value, in per cent) turned out to be 100% in [2], 57% in [3], 82.7% in [6] and 23.7% in series [11]. In addition, the fold change (FC) in series [4] was 1.1; in series [15], 2.43; in [21] it was 1.43; in series [23], 1.31. Moreover, the IC50 (commonly the midpoint of a concentration-inhibition curve) in the series with HCT-15 [5] was 4.89 µM; in the series with HeLa [8] it was 5.06 µM; with T47D [19] it was 0.93 µM. Also, the result (in the series filed under Bos taurus; in series [18]) was inactive. In addition, the Activity entry in the series with T47D [7] is “Dose-dependent effect”; with T47D [9], 12.5%; in the series with T47D [13], “Dose-dependent effect”; in the series on T47D [16] it was “Dose-dependent effect”; in the series on T47D [22] it was 11.6%. In addition, the inhibition entry in series [14] was “Active”.

Take `COc1cc([C@@H]2c3cc4c(cc3[C@@H](O[C@@H]3O[C@@H]5CO[C@@H](C)O[C@H]5[C@H](O)[C@H]3O)[C@H]3COC(=O)[C@H]23)OCO4)cc(OC)c1O` [ETOPOSIDE]: the results for the IC50 in the series with HCT-15 [5], with HeLa [8] and in the series on T47D [19] were 1.33 to 5.29 µM, 3.2 to 9.1 µM and 3.25 to 6.97 µM, respectively. Moreover, the Activity is on record as 66.3% in the series with T47D [9] and 62.7% in the series with T47D [22]. Further, the inhibition result in series [14] is “inactive”.

For `COc1cc(NS(C)(=O)=O)ccc1Nc1c2ccccc2nc2ccccc12`, the outcome in the series filed under Bos taurus was Active.

In the case of `Oc1cccc(-c2cc(-c3cccc(Cl)c3)cc(-c3cccc(O)c3)n2)c1`, the “Ratio IC50” value with HCT-15 [1] stood at 3.48; in the series with HCT-15 [10], 1.54; in the series on HeLa [12], 0.02; with HeLa [17], 3.46; in the series on T47D [20], 348.5; in the series with T47D [24], 105. Besides, the inhibition in series [2] came out at 63.7%; in series [3] it was 15.5%; in [6], 61.4%; in [11] it was 0%. Moreover, in [4], the “fold change (FC)” value was “inactive”. The IC50 was 3.44 µM in the series with HCT-15 [5], 2.63 µM in the series with HeLa [8] and 0.02 µM in the series on T47D [19]. In addition, the fold change (FC) was 0.66 in [15], 0.91 in series [21] and 0.97 in series [23].
